Where a SMILES comes first, the peptide text is derived from it. [ ]: non-standard residue; d: D form. The star is where a group is joined. Phe(4-NO2) = N[C@@H](Cc1ccc([N+](=O)[O-])cc1)C(=O)O; Chlorambucil = O=C(CCCc1ccc(N(CCCl)CCCl)cc1)*; Phe(4-NH2) = Nc1ccc(C[C@H](N)C(=O)O)cc1
Tests used:
Type in all cases: functional
[1] = Compound was evaluated for its ability to inhibit the thrombin-initiated clotting time of citreated human plasma.; design: concentration or dose not given beside the values
Outline: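 Bovine thrombin in saline, dosed to give a 20 s clot, added to 200 µL citrated human plasma plus 100 µL saline containing peptide at 37 °C. Time to first clot recorded. Chlorambucil peptides came from DMSO stock diluted in saline; optional 15 min, 4 °C preincubation with plasma or thrombin. Molar activity from dose-response slope versus reference, with molarity from amino acid analysis.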

Homo sapiens = species on record: Homo sapiens; assay: Compound was evaluated for its ability to inhibit fibrin polymerization.; design: concentration or dose not given beside the values; conditions: dose or concentration not given here
Outline: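 Fibrin monomer from human fibrinogen (8.3 mg protein/mL solution) diluted into phosphate buffer (80 mM, pH 6.3) containing peptide; reaggregation followed at 350 nm. Optional preincubation: peptide in 1 M NaBr/0.05 M NaOAc pH 5.3 with monomer, 15 min, room temperature, before buffer addition. Molar activity from linear dose-response slope versus reference tetrapeptide, averaged values.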

[2] = target: Prothrombin (Homo sapiens) (UniProt P00734); assay: Compound was evaluated for its ability to inhibit thrombin catalyzed amidolysis; conditions: concentration not given here
Outline: (§1)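 Thrombin (0.5 unit) at 37 °C with 0.25 mL of 1 mM Tos-Gly-Pro-Arg-p-nitroanilide, 0.25 mL saline containing 2 mg/mL peptide, and 1.5 mL saline. Chromophore read at 405 nm. Where indicated, peptide and thrombin were preincubated 15 min at 4 °C before substrate addition.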

[3] = target: Prothrombin (Homo sapiens) (UniProt P00734); assay: Compound was evaluated for its ability to inhibit thrombin catalyzed amidolysis.; design: concentration or dose not given beside the values; conditions: concentration not given here; outline: as §1
[4] = Relative potency was determined

In the case of `N=C(N)NCCC[C@H](NC(=O)[C@@H]1CCCN1C(=O)CCCc1ccc(N(CCCl)CCCl)cc1)C(=O)N1CCC[C@H]1C(=O)O`, the Inhibition [1] is reported as 0%.
For `N=C(N)NCCC[C@H](NC(=O)CCCc1ccc(N(CCCl)CCCl)cc1)C(=O)N1CCC[C@H]1C(=O)O`, the Inhibition [1] was 0%.
With `NCC(=O)N1CCC[C@H]1C(=O)N[C@@H](CCCN=C(N)N)C(=O)N1CCC[C@H]1C(=O)O` the inhibition (Homo sapiens) was 100%, the inhibition [2] was 0% and the Inhibition [1] was 100%.
With `N=C(N)NCCC[C@H](NC(=O)[C@@H]1CCCN1C(=O)CNC(=O)CCCc1ccc(N(CCCl)CCCl)cc1)C(=O)N1CCC[C@H]1C(=O)O` (Chlorambucil-GPRP-OH) the Inhibition [1] was 0%.
`NCC(=O)N1CCC[C@H]1C(=O)N[C@@H](CCCN=C(N)N)C(=O)N1CCC[C@H]1C(=O)N[C@@H](Cc1ccc(N)cc1)C(=O)O` (H-GPRP[Phe(4-NH2)]-OH) showed an inhibition (Homo sapiens) of 105%, an Inhibition [1] of 81% and an inhibition [3] of 0%.
`NCC(=O)N1CCC[C@H]1C(=O)N[C@@H](CCCN=C(N)N)C(=O)N[C@@H](Cc1ccc(N)cc1)C(=O)O` (H-GPR[Phe(4-NH2)]-OH) showed a Relative potency [4] of 0.22, an inhibition (Homo sapiens) of 22% and an Inhibition [1] of 5%. It also gave an inhibition [3] of 0%.
`NCC(=O)N1CCC[C@H]1C(=O)N[C@@H](Cc1ccc([N+](=O)[O-])cc1)C(=O)N1CCC[C@H]1C(=O)O` (H-GP[Phe(4-NO2)]P-OH) gave an Inhibition [1] of 0% and an inhibition [3] of 0%.
`NCC(=O)N[C@@H](Cc1ccc([N+](=O)[O-])cc1)C(=O)N[C@@H](CCCN=C(N)N)C(=O)N1CCC[C@H]1C(=O)O` (H-G[Phe(4-NO2)]RP-OH) showed an Inhibition [1] of 10% and an inhibition [3] of 0%.
In the case of `NCC(=O)N1CCC[C@H]1C(=O)N[C@@H](CCCN=C(N)N)C(=O)N[C@@H](Cc1ccc([N+](=O)[O-])cc1)C(=O)O` (stereo in doubt; 9) [listing 1 of 2 here], the Inhibition [1] is reported as 2%.
`NCC(=O)N1CCC[C@H]1C(=O)N[C@@H](CCCN=C(N)N)C(=O)N[C@@H](Cc1ccc([N+](=O)[O-])cc1)C(=O)O` (stereo in doubt; 9) [listing 2 of 2 here] showed an inhibition (Homo sapiens) of 0% and an inhibition [3] of 0%.
For `NCC(=O)N1CCC[C@H]1C(=O)N[C@@H](CCCN=C(N)N)C(=O)N1CCC[C@H]1C(=O)N[C@@H](Cc1ccc([N+](=O)[O-])cc1)C(=O)O` (stereo in doubt; 10) [listing 1 of 2 here], the Inhibition [1] was 73%.
With `NCC(=O)N1CCC[C@H]1C(=O)N[C@@H](CCCN=C(N)N)C(=O)N1CCC[C@H]1C(=O)N[C@@H](Cc1ccc([N+](=O)[O-])cc1)C(=O)O` (stereo in doubt; 10) [listing 2 of 2 here] the Relative potency [4] was 0.83, the inhibition (Homo sapiens) was 88% and the inhibition [3] was 0%.
With `NCC(=O)N1CCC[C@H]1C(=O)N[C@@H](CCCN=C(N)N)C(=O)N[C@@H](Cc1ccc([N+](=O)[O-])cc1)C(=O)O` (stereo in doubt; 19) [listing 1 of 2 here] the Inhibition [1] was 14%.
Compound `NCC(=O)N1CCC[C@H]1C(=O)N[C@@H](CCCN=C(N)N)C(=O)N[C@@H](Cc1ccc([N+](=O)[O-])cc1)C(=O)O` (stereo in doubt; 19) [listing 2 of 2 here] has an inhibition [3] of 0%.
Compound `NCC(=O)N1CCC[C@H]1C(=O)N[C@@H](CCCN=C(N)N)C(=O)N1CCC[C@H]1C(=O)N[C@@H](Cc1ccc([N+](=O)[O-])cc1)C(=O)O` (stereo in doubt; 20) has an inhibition [3] of 0%.
